# Results as given in ChEMBL document CHEMBL1157765, “Synthesis of DOTA-conjugated multimeric [Tyr3]octreotide peptides via a combination of Cu(I)-catalyzed "click" cycloaddition and thio acid/sulfonyl azide "sulfo-click" amidation and their in vivo evaluation” (J Med Chem, 2010).
# What was measured:
# Blood [1] = test: Biodistribution in blood of BALB/c mouse bearing rat AR42J cells at 0.37 MBq, iv after 24 hrs; type: ADME, organism-based, AR-42J; settings: in vivo
# How it was run: (§1)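 AR42J tumor grown in right flank of male BALB/c nude mice (20-25 g, 6-8 weeks) by sc injection of 5 × 10⁶ cells; used after ~2 weeks at 4-6 mm diameter. Groups of five received 0.37 MBq (0.1 μg) ¹¹¹In-DOTA conjugate iv via tail vein (labeled in 0.25 M NH₄OAc pH 5.5, 95 °C, 15 min). Tissues dissected at 2, 6 or 24 h, weighed, γ-counted against 1% injected-activity standards; %ID/g, mean ± SD.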
# Liver [2] = test: Biodistribution in liver of BALB/c mouse bearing rat AR42J cells at 0.37 MBq, iv after 6 hrs; type: ADME, organism-based, AR-42J; settings: in vivo; how it was run: as §1
# Pancreas [3] = test: Biodistribution in pancreas of BALB/c mouse bearing rat AR42J cells at 0.37 MBq, iv after 24 hrs; type: ADME, organism-based, AR-42J; settings: in vivo; how it was run: as §1
# [4] = Biodistribution in tumor of BALB/c mouse bearing rat AR42J cells at 0.37 MBq, iv after 24 hrs; type: ADME, organism-based, Neoplasm, AR-42J; settings: in vivo; how it was run: as §1
# Kidney [5] = test: Biodistribution in kidney of BALB/c mouse bearing rat AR42J cells at 0.37 MBq, iv after 6 hrs; type: ADME, organism-based, AR-42J; settings: in vivo; how it was run: as §1
# Pancreas [6] = test: Biodistribution in pancreas of BALB/c mouse bearing rat AR42J cells at 0.37 MBq, iv after 2 hrs; type: ADME, organism-based, AR-42J; settings: in vivo; how it was run: as §1
# [7] = Biodistribution in adrenal gland of BALB/c mouse bearing rat AR42J cells at 0.37 MBq, iv after 2 hrs under cold condition; type: ADME, organism-based, AR-42J; settings: in vivo
# How it was run: (§2)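 Receptor block: groups of three AR42J tumor-bearing male BALB/c nude mice co-injected iv via tail vein with 0.37 MBq (0.1 μg) ¹¹¹In-DOTA conjugate plus 50 μg octreotide. Killed by CO₂/O₂ at 2 h; blood, tumor and tissues dissected, weighed and γ-counted against 1% injected-activity standards; %ID/g reported as mean ± SD.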
# [8] = Biodistribution in tumor of BALB/c mouse bearing rat AR42J cells at 0.37 MBq, iv after 6 hrs; type: ADME, organism-based, Neoplasm, AR-42J; settings: in vivo; how it was run: as §1
# Spleen [9] = test: Biodistribution in spleen of BALB/c mouse bearing rat AR42J cells at 0.37 MBq, iv after 24 hrs; type: ADME, organism-based, AR-42J; settings: in vivo; how it was run: as §1
# Blood [10] = test: Biodistribution in blood of BALB/c mouse bearing rat AR42J cells at 0.37 MBq, iv after 6 hrs; type: ADME, organism-based, AR-42J; settings: in vivo; how it was run: as §1
# [11] = Biodistribution in adrenal gland of BALB/c mouse bearing rat AR42J cells at 0.37 MBq, iv after 2 hrs; type: ADME, organism-based, AR-42J; settings: in vivo; how it was run: as §1
# Pancreas [12] = test: Biodistribution in pancreas of BALB/c mouse bearing rat AR42J cells at 0.37 MBq, iv after 2 hrs under cold condition; type: ADME, organism-based, AR-42J; settings: in vivo; how it was run: as §2
# Spleen [13] = test: Biodistribution in spleen of BALB/c mouse bearing rat AR42J cells at 0.37 MBq, iv after 2 hrs; type: ADME, organism-based, AR-42J; settings: in vivo; how it was run: as §1
# Liver [14] = test: Biodistribution in liver of BALB/c mouse bearing rat AR42J cells at 0.37 MBq, iv after 24 hrs; type: ADME, organism-based, AR-42J; settings: in vivo; how it was run: as §1
# Spleen [15] = test: Biodistribution in spleen of BALB/c mouse bearing rat AR42J cells at 0.37 MBq, iv after 2 hrs under cold condition; type: ADME, organism-based, AR-42J; settings: in vivo; how it was run: as §2
# Kidney [16] = test: Biodistribution in kidney of BALB/c mouse bearing rat AR42J cells at 0.37 MBq, iv after 24 hrs; type: ADME, organism-based, AR-42J; settings: in vivo; how it was run: as §1
# Stomach [17] = test: Biodistribution in stomach of BALB/c mouse bearing rat AR42J cells at 0.37 MBq, iv after 2 hrs under cold condition; type: ADME, organism-based, AR-42J; settings: in vivo; how it was run: as §2
# Pancreas [18] = test: Biodistribution in pancreas of BALB/c mouse bearing rat AR42J cells at 0.37 MBq, iv after 6 hrs; type: ADME, organism-based, AR-42J; settings: in vivo; how it was run: as §1
# Blood [19] = test: Biodistribution in blood of BALB/c mouse bearing rat AR42J cells at 0.37 MBq, iv after 2 hrs under cold condition; type: ADME, organism-based, AR-42J; settings: in vivo; how it was run: as §2
# Spleen [20] = test: Biodistribution in spleen of BALB/c mouse bearing rat AR42J cells at 0.37 MBq, iv after 6 hrs; type: ADME, organism-based, AR-42J; settings: in vivo; how it was run: as §1
# Stomach [21] = test: Biodistribution in stomach of BALB/c mouse bearing rat AR42J cells at 0.37 MBq, iv after 6 hrs; type: ADME, organism-based, AR-42J; settings: in vivo; how it was run: as §1
# [22] = Biodistribution in adrenal gland of BALB/c mouse bearing rat AR42J cells at 0.37 MBq, iv after 24 hrs; type: ADME, organism-based, AR-42J; settings: in vivo; how it was run: as §1
# Liver [23] = test: Biodistribution in liver of BALB/c mouse bearing rat AR42J cells at 0.37 MBq, iv after 2 hrs under cold condition; type: ADME, organism-based, AR-42J; settings: in vivo; how it was run: as §2
# [24] = target: Somatostatin receptor type 2 (Rattus norvegicus, UniProt P30680); test: Displacement of [111In]DOTA0,Tyr3]octreotide from SSTR2 receptor in rat AR42J cells; type: cell-based, AR-42J
# How it was run: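 AR42J cells (DMEM, 10% FCS, 37 °C, 5% CO₂) seeded 8 × 10⁵/well and grown to confluence, washed with DMEM + 0.1% BSA. Incubated 3 h at 37 °C with [¹¹¹In-DOTA⁰,Tyr³]octreotide tracer (40 000 dpm) and unlabeled peptide at 0.1-300 nM. Washed twice; cell-bound activity γ-counted. IC₅₀ from fitted sigmoidal displacement curves with 95% CI.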
# Stomach [25] = test: Biodistribution in stomach of BALB/c mouse bearing rat AR42J cells at 0.37 MBq, iv after 24 hrs; type: ADME, organism-based, AR-42J; settings: in vivo; how it was run: as §1
# [26] = Biodistribution in tumor of BALB/c mouse bearing rat AR42J cells at 0.37 MBq, iv after 2 hrs; type: ADME, organism-based, Neoplasm, AR-42J; settings: in vivo; how it was run: as §1
# [27] = Biodistribution in tumor of BALB/c mouse bearing rat AR42J cells at 0.37 MBq, iv after 2 hrs under cold condition; type: ADME, organism-based, Neoplasm, AR-42J; settings: in vivo; how it was run: as §2
# Liver [28] = test: Biodistribution in liver of BALB/c mouse bearing rat AR42J cells at 0.37 MBq, iv after 2 hrs; type: ADME, organism-based, AR-42J; settings: in vivo; how it was run: as §1
# Kidney [29] = test: Biodistribution in kidney of BALB/c mouse bearing rat AR42J cells at 0.37 MBq, iv after 2 hrs under cold condition; type: ADME, organism-based, AR-42J; settings: in vivo; how it was run: as §2
# Stomach [30] = test: Biodistribution in stomach of BALB/c mouse bearing rat AR42J cells at 0.37 MBq, iv after 2 hrs; type: ADME, organism-based, AR-42J; settings: in vivo; how it was run: as §1
# [31] = Octanol-water partition coefficient, log D at pH 7.4; type: physicochemical
# How it was run: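 ¹¹¹In-labeled conjugate (~148 kBq) in PBS pH 7.4 mixed 1:1 with n-octanol and shaken 2 min. Phases separated by centrifugation (5 min, 250g); triplicate aliquots of each layer γ-counted. log D = log₁₀(octanol counts/aqueous counts), from at least two independent experiments.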
# Kidney [32] = test: Biodistribution in kidney of BALB/c mouse bearing rat AR42J cells at 0.37 MBq, iv after 2 hrs; type: ADME, organism-based, AR-42J; settings: in vivo; how it was run: as §1
# [33] = Biodistribution in adrenal gland of BALB/c mouse bearing rat AR42J cells at 0.37 MBq, iv after 6 hrs; type: ADME, organism-based, AR-42J; settings: in vivo; how it was run: as §1
# Blood [34] = test: Biodistribution in blood of BALB/c mouse bearing rat AR42J cells at 0.37 MBq, iv after 2 hrs; type: ADME, organism-based, AR-42J; settings: in vivo; how it was run: as §1
# Sequence of Somatostatin receptor type 2 (P30680 whole entry): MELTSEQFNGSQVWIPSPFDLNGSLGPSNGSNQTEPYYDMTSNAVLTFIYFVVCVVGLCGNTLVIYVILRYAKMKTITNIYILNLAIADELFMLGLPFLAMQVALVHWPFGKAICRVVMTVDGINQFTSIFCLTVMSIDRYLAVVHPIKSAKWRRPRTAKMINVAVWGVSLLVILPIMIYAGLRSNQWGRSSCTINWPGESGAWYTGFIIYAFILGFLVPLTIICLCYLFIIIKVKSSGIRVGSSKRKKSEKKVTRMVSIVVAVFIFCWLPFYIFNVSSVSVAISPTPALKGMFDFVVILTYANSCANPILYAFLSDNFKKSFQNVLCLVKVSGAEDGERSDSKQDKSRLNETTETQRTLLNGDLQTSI
Drug uptake (Blood [1]),Drug uptake (Liver [2]),Drug uptake (Pancreas [3]),Drug uptake [4],Drug uptake (Kidney [5]),Drug uptake (Pancreas [6]),Drug uptake [7],Drug uptake [8],Drug uptake (Blood [10]),Drug uptake [11],Drug uptake (Pancreas [12]),Drug uptake (Liver [14]),Drug uptake (Kidney [16]),Drug uptake (Stomach [17]),Drug uptake (Pancreas [18]),Drug uptake (Blood [19]),Drug uptake (Stomach [21]),Drug uptake [22],Drug uptake (Liver [23]),IC50 [24],SMILES,also measured
2.52 % ID/g,70.97 % ID/g,1.17 % ID/g,1.53 % ID/g,7.65 % ID/g,1.02 % ID/g,54.56 % ID/g,1.03 % ID/g,0.62 % ID/g,4.05 % ID/g,0.29 % ID/g,52.71 % ID/g,10.6 % ID/g,3.02 % ID/g,2.04 % ID/g,0.44 % ID/g,1.4 % ID/g,11.39 % ID/g,2.96 % ID/g,14 nM,C[C@@H](O)[C@@H]1NC(=O)[C@H](CCCCN)NC(=O)[C@@H](Cc2c[nH]c3ccccc23)NC(=O)[C@H](Cc2ccc(O)cc2)NC(=O)[C@@H](NC(=O)[C@@H](Cc2ccccc2)NC(=O)CCCCCn2cc(COc3cc(OCc4cn(CCCCCC(=O)N[C@H](Cc5ccccc5)C(=O)N[C@H]5CSSC[C@@H](C(=O)N[C@H](CO)[C@@H](C)O)NC(=O)[C@H]([C@@H](C)O)NC(=O)[C@H](CCCCN)NC(=O)[C@@H](Cc6c[nH]c7ccccc67)NC(=O)[C@H](Cc6ccc(O)cc6)NC5=O)nn4)cc(C(=O)NCCOc4cc(OCCNC(=O)c5cc(OCc6cn(CCCCCC(=O)N[C@H](Cc7ccccc7)C(=O)N[C@H]7CSSC[C@@H](C(=O)N[C@H](CO)[C@@H](C)O)NC(=O)[C@H]([C@@H](C)O)NC(=O)[C@H](CCCCN)NC(=O)[C@@H](Cc8c[nH]c9ccccc89)NC(=O)[C@H](Cc8ccc(O)cc8)NC7=O)nn6)cc(OCc6cn(CCCCCC(=O)N[C@H](Cc7ccccc7)C(=O)N[C@H]7CSSC[C@@H](C(=O)N[C@H](CO)[C@@H](C)O)NC(=O)[C@H]([C@@H](C)O)NC(=O)[C@H](CCCCN)NC(=O)[C@@H](Cc8c[nH]c9ccccc89)NC(=O)[C@H](Cc8ccc(O)cc8)NC7=O)nn6)c5)cc(C(=O)NS(=O)(=O)CCNC(=O)CN5CCN(CC(=O)O)CCN(CC(=O)O)CCN(CC(=O)O)CC5)c4)c3)nn2)CSSC[C@@H](C(=O)N[C@H](CO)[C@@H](C)O)NC1=O,Drug uptake (Spleen [9]): 20.26 % ID/g; Drug uptake (Spleen [13]): 16.84 % ID/g; Drug uptake (Spleen [15]): 23.45 % ID/g; Drug uptake (Spleen [20]): 23.92 % ID/g; Drug uptake (Stomach [25]): 1.13 % ID/g; Drug uptake [26]: 0.52 % ID/g; Drug uptake [27]: 1.19 % ID/g; Drug uptake (Liver [28]): 47.6 % ID/g; Drug uptake (Kidney [29]): 7.44 % ID/g; Drug uptake (Stomach [30]): 1.04 % ID/g; logD [31]: -0.71; Drug uptake (Kidney [32]): 4.62 % ID/g; Drug uptake [33]: 18.98 % ID/g; Drug uptake (Blood [34]): 0.27 % ID/g
0.17 % ID/g,14.92 % ID/g,0.36 % ID/g,12.14 % ID/g,65.61 % ID/g,2.96 % ID/g,1.56 % ID/g,30.91 % ID/g,0.86 % ID/g,2.69 % ID/g,1.18 % ID/g,5.54 % ID/g,11.74 % ID/g,3.46 % ID/g,1.69 % ID/g,2.31 % ID/g,7.78 % ID/g,1.27 % ID/g,22.67 % ID/g,2.45 nM,C[C@@H](O)[C@@H]1NC(=O)[C@H](CCCCN)NC(=O)[C@@H](Cc2c[nH]c3ccccc23)NC(=O)[C@H](Cc2ccc(O)cc2)NC(=O)[C@@H](NC(=O)[C@@H](Cc2ccccc2)NC(=O)CCCCCn2cc(COc3cc(OCc4cn(CCCCCC(=O)N[C@H](Cc5ccccc5)C(=O)N[C@H]5CSSC[C@@H](C(=O)N[C@H](CO)[C@@H](C)O)NC(=O)[C@H]([C@@H](C)O)NC(=O)[C@H](CCCCN)NC(=O)[C@@H](Cc6c[nH]c7ccccc67)NC(=O)[C@H](Cc6ccc(O)cc6)NC5=O)nn4)cc(C(=O)NS(=O)(=O)CCNC(=O)CN4CCN(CC(=O)O)CCN(CC(=O)O)CCN(CC(=O)O)CC4)c3)nn2)CSSC[C@@H](C(=O)N[C@H](CO)[C@@H](C)O)NC1=O,Drug uptake (Stomach [25]): 2.97 % ID/g; Drug uptake [26]: 25.31 % ID/g; Drug uptake [27]: 5.55 % ID/g; Drug uptake (Liver [28]): 18.67 % ID/g; Drug uptake (Kidney [29]): 57.78 % ID/g; Drug uptake (Stomach [30]): 10.21 % ID/g; logD [31]: -1.79; Drug uptake (Kidney [32]): 92.2 % ID/g; Drug uptake [33]: 2.49 % ID/g; Drug uptake (Blood [34]): 1.52 % ID/g
